# According to ChEMBL document CHEMBL1135992, “Quantitative structure-activity relationship analysis of functionalized amino acid anticonvulsant agents using k nearest neighbor and simulated annealing PLS methods” (2002):
# Assays:
# Assay type in all cases: functional
# Mus musculus [1] = experiment: In vivo anticonvulsant activity in male albino mice using the maximal electroshock seizure(MES) test upon intraperitoneal administration; value ranges from 75.4 to 101; settings: ip
# Mus musculus [2] = experiment: In vivo anticonvulsant activity in male albino mice using the maximal electroshock seizure(MES) test upon intraperitoneal administration, expressed as logarithm of effective dose
# Procedure, shortened: (§1)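 Mice (18–25 g) received the test agent intraperitoneally as a suspension in 0.5% (w/v) methylcellulose in water. A 60-cycle alternating current at 50 mA was applied for 0.2 s, and protection meant abolition of the hindlimb tonic extensor component. The ED50 was determined at the time of peak effect in groups of at least eight mice. At least two doses fell between 100% and 0% protection, and the 95% confidence interval was calculated by Finney's method.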
# Mus musculus [3] = experiment: In vivo anticonvulsant activity in male albino mice using the maximal electroshock seizure(MES) test upon intraperitoneal administration; value ranges from 34.9 to 45; settings: ip; procedure, shortened: as §1
# Mus musculus [4] = experiment: Anticonvulsant activity in mice following i.p. treatment and Maximal Electroshock Seizure (MES) test.
# Procedure, shortened: (§2)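 Mice (18–25 g) received the compound ip as a suspension in 0.5% (w/v) methylcellulose in water. A 60-cycle alternating current of 50 mA was applied for 0.2 s. Protection was defined as abolition of the hindlimb tonic extensor component. […] ED50 and 95% confidence interval were calculated by Finney's methods.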
# Mus musculus [5] = experiment: In vivo anticonvulsant activity in male albino mice using the maximal electroshock (MES) test after intraperitoneal administration; settings: ip; procedure, shortened: as §1
# Mus musculus [6] = experiment: In vivo anticonvulsant activity in male albino mice using the maximal electroshock (MES) test after intraperitoneal administration; value ranges from 457.7-715; settings: ip
# Mus musculus [7] = experiment: In vivo anticonvulsant activity in male albino mice using the maximal electroshock seizure(MES) test upon intraperitoneal administration; value ranges from 62.5 to 91; settings: ip
# Mus musculus [8] = experiment: In vivo anticonvulsant activity in male albino mice using the maximal electroshock seizure(MES) test upon intraperitoneal administration, expressed as logarithm of effective dose; value ranges from 2.58 to 3.06; procedure, shortened: as §1
# Mus musculus [9] = experiment: In vivo anticonvulsant activity in male albino mice using the maximal electroshock seizure(MES) test upon intraperitoneal administration (exp 2); settings: ip; procedure, shortened: as §2
# Mus musculus [10] = experiment: In vivo anticonvulsant activity in male albino mice using the maximal electroshock seizure(MES) test upon intraperitoneal administration (exp 1); settings: ip; procedure, shortened: as §2
# Mus musculus [11] = experiment: In vivo anticonvulsant activity in male albino mice using the maximal electroshock seizure(MES) test upon intraperitoneal administration; value ranges from 51.9 to 68; settings: ip
# Mus musculus [12] = experiment: In vivo anticonvulsant activity in male albino mice using the maximal electroshock seizure(MES) test upon intraperitoneal administration; value ranges from 44.4 to 59.9; settings: ip
# Mus musculus [13] = experiment: In vivo anticonvulsant activity in male albino mice using the maximal electroshock seizure(MES) test upon intraperitoneal administration; value ranges from 15 to 19; settings: ip
# Mus musculus [14] = experiment: In vivo anticonvulsant activity in male albino mice using the maximal electroshock (MES) test after intraperitoneal administration; value ranges from 21.4-40.8; settings: ip
# Mus musculus [15] = experiment: In vivo anticonvulsant activity in male albino mice using the maximal electroshock (MES) test after intraperitoneal administration (exp 2); settings: ip; procedure, shortened: as §2
# Mus musculus [16] = experiment: In vivo anticonvulsant activity in male albino mice using the maximal electroshock (MES) test after intraperitoneal administration (exp 1); settings: ip; procedure, shortened: as §2
# Mus musculus [17] = experiment: In vivo anticonvulsant activity in male albino mice using the maximal electroshock seizure(MES) test upon intraperitoneal administration, expressed as logarithm of effective dose; value ranges from 2.63 to 3.11
# Mus musculus [18] = experiment: In vivo anticonvulsant activity in male albino mice using the maximal electroshock seizure(MES) test upon intraperitoneal administration, expressed as logarithm of effective dose; value ranges from 2.08 to 2.60
# Mus musculus [19] = experiment: In vivo anticonvulsant activity in male albino mice using the maximal electroshock seizure(MES) test upon intraperitoneal administration (exp-1); settings: ip; procedure, shortened: as §1
# Mus musculus [20] = experiment: In vivo anticonvulsant activity in male albino mice using the maximal electroshock seizure(MES) test upon intraperitoneal administration, expressed as logarithm of effective dose; value ranges from 2.63 to 3.12; procedure, shortened: as §1
# Mus musculus [21] = experiment: In vivo anticonvulsant activity in male albino mice using the maximal electroshock seizure(MES) test upon intraperitoneal administration (exp-2); settings: ip; procedure, shortened: as §1
# Mus musculus [22] = experiment: In vivo anticonvulsant activity in male albino mice using the maximal electroshock seizure(MES) test upon intraperitoneal administration; value ranges from 46 to 61; settings: ip
# Mus musculus [23] = experiment: In vivo anticonvulsant activity in male albino mice using the maximal electroshock seizure(MES) test upon intraperitoneal administration; settings: ip; procedure, shortened: as §2
# Mus musculus [24] = experiment: In vivo anticonvulsant activity in male albino mice using the maximal electroshock seizure(MES) test upon intraperitoneal administration, expressed as logarithm of effective dose; value ranges from 2.01 to 2.63
# Mus musculus [25] = experiment: In vivo anticonvulsant activity in male albino mice using the maximal electroshock seizure(MES) test upon intraperitoneal administration; value ranges from 74.3 to 99.1; settings: ip; procedure, shortened: as §2
# Mus musculus [26] = experiment: In vivo anticonvulsant activity in male albino mice using the maximal electroshock (MES) test after intraperitoneal administration; value ranges from 34.9-54.3; settings: ip; procedure, shortened: as §1
# Mus musculus [27] = experiment: In vivo anticonvulsant activity in male albino mice using the maximal electroshock (MES) test after intraperitoneal administration; value ranges from 76.8-120; settings: ip; procedure, shortened: as §1
# Mus musculus [28] = experiment: In vivo anticonvulsant activity in male albino mice using the maximal electroshock (MES) test after intraperitoneal administration; value ranges from 85.7-151; settings: ip
# Mus musculus [29] = experiment: In vivo anticonvulsant activity in male albino mice using the maximal electroshock seizure(MES) test upon intraperitoneal administration; value ranges from 14.6 to 41; settings: ip; procedure, shortened: as §2
# Mus musculus [30] = experiment: In vivo anticonvulsant activity in male albino mice using the maximal electroshock (MES) test after intraperitoneal administration; value ranges from 26.7-37.8; settings: ip
# Mus musculus [31] = experiment: In vivo anticonvulsant activity in male albino mice using the maximal electroshock seizure(MES) test upon intraperitoneal administration, expressed as logarithm of effective dose; value ranges from 2.10 to 2.63
Compound,Log ED50 (Mus musculus [2]) [uM kg-1],Log ED50 (Mus musculus [4]) [uM kg-1],further results
CC(=O)NC(C(=N)S)C(=O)NCc1ccccc1 (stereo not given),2.51,,ED50 (Mus musculus [1]): 86.2 mg/kg
CCCC(NC(C)=O)C(=O)NCc1ccccc1 (stereo not given),2.19,,ED50 (Mus musculus [3]): 38.4 mg/kg
CC(=O)NC(C)C(=O)NCCCc1ccccc1 (stereo not given),,2.55,ED50 (Mus musculus [5]): 87.6 mg/kg
CC(=O)NC(C(=O)NCc1ccccc1)c1ccc(C)[nH]1 (stereo not given),2.12,,
CC(=O)NC(C(=O)NCc1ccccc1)n1cccn1 (stereo not given),,1.78,
CC(=O)NC(C(=N)NOC(C)=O)C(=O)NCc1ccccc1 (stereo not given),,2.66,ED50 (Mus musculus [6]): 140 mg/kg
CC(=O)NC(C(=O)NCc1ccccc1)c1ccc[nH]1 (stereo not given),1.77,,
CCOC(NC(C)=O)C(=O)NCc1ccccc1 (stereo not given),,2.39,
CC(=O)NC(C(=O)NCc1ccccc1)c1ccsc1 (stereo not given),2.48,,
COC(NC(C)=O)C(=O)NCc1ccccc1 (stereo not given),,2.62,
CC(=O)NC(C(=O)NCc1ccccc1)c1ccccc1 (stereo not given),2.06,,
CC(=O)NC(C)C(=O)NCc1cccc(F)c1 (stereo not given),2.51,,ED50 (Mus musculus [7]): 77.3 mg/kg
C=CC(=O)NC(COC)C(=O)NCc1ccccc1 (stereo not given),,,Log ED50 (Mus musculus [8]): 3.06 uM kg-1; ED50 (Mus musculus [9]): < 300 mg/kg; ED50 (Mus musculus [10]): > 100 mg/kg
CC(=O)NC(NNC(=O)OCc1ccccc1)C(=O)NCc1ccccc1 (stereo not given),,2.18,
CC(=O)NC(=O)NCc1ccccc1,2.5,,ED50 (Mus musculus [11]): 60.1 mg/kg
CC(=O)NC(C(=O)NCc1cc(F)ccc1F)c1ccco1 (stereo not given),1.89,,
CC(=O)NC(C(=O)NCc1ccccc1)c1ncco1 (stereo not given),1.58,,
CC(=O)NC(C(=O)NCc1ccccc1)c1ccco1 (stereo not given),1.58,,
CC(=O)NC(C(=O)NCc1ccccc1)c1ncccn1 (stereo not given),1.46,,
CC(=O)NC(C(=O)NCc1ccccc1)c1cnccn1 (stereo not given),1.72,,

Compound,Log ED50 (Mus musculus [2]) [uM kg-1],Log ED50 (Mus musculus [4]) [uM kg-1],further results
CC(=O)NC(C(=O)NCc1ccccc1)C1CCCO1 (stereo not given),2.27,,ED50 (Mus musculus [12]): 51.7 mg/kg
CC(=O)NC(C(=O)NCc1ccc(F)cc1)c1ccco1 (stereo not given),1.64,,
CC(=O)NC(C(=O)NCc1cccc(F)c1)c1ccco1 (stereo not given),1.66,,
CCOCC(NC(C)=O)C(=O)NCc1ccccc1 (stereo not given),1.81,,ED50 (Mus musculus [13]): 17 mg/kg
CON(C)C(NC(C)=O)C(=O)NCc1ccccc1 (stereo not given),,1.4,
CC(=O)NC(C(=O)NCc1ccccc1)c1cccs1 (stereo not given),2.19,,
CNC(C)C(=O)NCc1ccccc1 (stereo not given),,2.21,ED50 (Mus musculus [14]): 31.2 mg/kg
CC(=O)NC(Nc1ccc(N)cc1)C(=O)NCc1ccccc1 (stereo not given),,2.75,ED50 (Mus musculus [5]): 176 mg/kg
CCCC(N)C(=O)NCc1ccccc1 (stereo not given),,2.69,ED50 (Mus musculus [15]): < 100 mg/kg; ED50 (Mus musculus [16]): > 30 mg/kg
CC(=O)NC(C)C(=O)N(C)Cc1ccccc1 (stereo not given),,,ED50 (Mus musculus [9]): < 300 mg/kg; Log ED50 (Mus musculus [17]): 3.11 uM kg-1; ED50 (Mus musculus [10]): > 100 mg/kg
CCC(C(=O)NCc1ccccc1)N(C)C(C)=O (stereo not given),,,Log ED50 (Mus musculus [18]): 2.6 uM kg-1; ED50 (Mus musculus [9]): < 100 mg/kg; ED50 (Mus musculus [10]): > 30 mg/kg
CC(=O)NC(C)C(=O)NCc1ccccc1 (racemic),2.54,,
CCC(NC)C(=O)NCc1ccccc1 (stereo not given),,2.69,ED50 (Mus musculus [15]): < 100 mg/kg; ED50 (Mus musculus [16]): > 30 mg/kg
CCC(NC(C)=O)C(=O)NCc1ccccc1 (stereo not given),,,ED50 (Mus musculus [19]): > 100 mg/kg; Log ED50 (Mus musculus [20]): 3.12 uM kg-1; ED50 (Mus musculus [21]): < 300 mg/kg
CC(=O)NC(C(=O)NCc1ccccc1)c1ccccn1 (stereo not given),1.58,,
O=C(NCc1ccccc1)C1CCCCN1 (stereo not given),2.38,,ED50 (Mus musculus [22]): 53 mg/kg
CC(=O)NCC(C)C(=O)NCc1ccccc1 (stereo not given),3.06,,ED50 (Mus musculus [23]): 270 mg/kg
COCC(NC=O)C(=O)NCc1ccccc1 (stereo not given),,,Log ED50 (Mus musculus [24]): 2.63 uM kg-1; ED50 (Mus musculus [9]): < 100 mg/kg; ED50 (Mus musculus [10]): > 30 mg/kg
CCN(C(C)=O)C(C)C(=O)NCc1ccccc1 (stereo not given),2.53,,ED50 (Mus musculus [25]): 85 mg/kg
CCC(=O)NC(COC)C(=O)NCc1ccccc1 (stereo not given),,,Log ED50 (Mus musculus [8]): 3.06 uM kg-1; ED50 (Mus musculus [9]): < 300 mg/kg; ED50 (Mus musculus [10]): > 100 mg/kg

Compound,Log ED50 (Mus musculus [2]) [uM kg-1],Log ED50 (Mus musculus [4]) [uM kg-1],further results
CC(=O)NC(O)C(=O)NCc1ccccc1 (stereo not given),,2.56,
CC(=O)NC(N)C(=O)NCc1ccccc1 (stereo not given),,2.47,
CNC(NC(C)=O)C(=O)NCc1ccccc1 (stereo not given),,2.28,
CC(=O)NC(C(=O)NCc1ccccc1)c1nccs1 (stereo not given),1.62,,
CC(=O)NC(C(=O)NCc1ccccc1)N(N)c1ccccc1 (stereo not given),,2.14,ED50 (Mus musculus [26]): 42.8 mg/kg
CC(=O)NC(C(=O)NCc1ccccc1)N(C)C (stereo not given),,2.26,
CC(=O)NC(C(=O)NCc1ccccc1F)c1ccco1 (stereo not given),2.14,,
CC(=O)NC(Nc1cccc(N)c1)C(=O)NCc1ccccc1 (stereo not given),,2.5,ED50 (Mus musculus [27]): 98.6 mg/kg
CC(=O)NC(C(=O)NCc1ccccc1)c1ccc(C)o1 (stereo not given),1.83,,
C/C(S)=N\C(C(=O)NCc1ccccc1)c1ccco1 (stereo not given),1.8,,
CONC(NC(C)=O)C(=O)NCc1ccccc1 (stereo not given),,1.39,
C=CCC(NC(C)=O)C(=O)NCc1ccccc1 (stereo not given),2.16,,
CC(=O)NC(C(=N)NO)C(=O)NCc1ccccc1 (stereo not given),,2.63,ED50 (Mus musculus [28]): 112 mg/kg
COCC(NC(C)=O)C(=O)N(C)Cc1ccccc1 (stereo not given),,,Log ED50 (Mus musculus [8]): 3.06 uM kg-1; ED50 (Mus musculus [9]): < 300 mg/kg; ED50 (Mus musculus [10]): > 100 mg/kg
CN1CSCC1C(=O)NCc1ccccc1 (stereo not given),2.09,,ED50 (Mus musculus [29]): 29.1 mg/kg
CCNC(NC(C)=O)C(=O)NCc1ccccc1 (stereo not given),,2.23,
CC(=O)NC(C(=O)NCc1ccccc1)N1CC=CO1 (stereo not given),,2.05,ED50 (Mus musculus [30]): 31.4 mg/kg
CC(N)C(=O)NCc1ccccc1 (stereo not given),,3.23,ED50 (Mus musculus [15]): < 300 mg/kg; ED50 (Mus musculus [16]): > 100 mg/kg
CC(=O)N(C)C(C)C(=O)NCc1ccccc1 (stereo not given),,,ED50 (Mus musculus [19]): > 30 mg/kg; Log ED50 (Mus musculus [31]): 2.63 uM kg-1; ED50 (Mus musculus [21]): < 100 mg/kg
CC(=O)NC(C(=O)NCc1ccccc1)n1cccc1 (stereo not given),,2.47,
